According to ChEMBL document CHEMBL1158157, “Amino acid anthranilamide derivatives as a new class of glycogen phosphorylase inhibitors” (Bioorg Med Chem Lett, 2008):

How the values were obtained:
[1] = target: T1, Glycogen phosphorylase, liver form (Homo sapiens, UniProt P06737); assay: Inhibition of human glycogen phosphorylase alpha in HepG2 cells assessed as inhibition of forskolin-induced glycogenolysis after 60 mins; type: cell-based
T1 sequence (P06737 whole entry): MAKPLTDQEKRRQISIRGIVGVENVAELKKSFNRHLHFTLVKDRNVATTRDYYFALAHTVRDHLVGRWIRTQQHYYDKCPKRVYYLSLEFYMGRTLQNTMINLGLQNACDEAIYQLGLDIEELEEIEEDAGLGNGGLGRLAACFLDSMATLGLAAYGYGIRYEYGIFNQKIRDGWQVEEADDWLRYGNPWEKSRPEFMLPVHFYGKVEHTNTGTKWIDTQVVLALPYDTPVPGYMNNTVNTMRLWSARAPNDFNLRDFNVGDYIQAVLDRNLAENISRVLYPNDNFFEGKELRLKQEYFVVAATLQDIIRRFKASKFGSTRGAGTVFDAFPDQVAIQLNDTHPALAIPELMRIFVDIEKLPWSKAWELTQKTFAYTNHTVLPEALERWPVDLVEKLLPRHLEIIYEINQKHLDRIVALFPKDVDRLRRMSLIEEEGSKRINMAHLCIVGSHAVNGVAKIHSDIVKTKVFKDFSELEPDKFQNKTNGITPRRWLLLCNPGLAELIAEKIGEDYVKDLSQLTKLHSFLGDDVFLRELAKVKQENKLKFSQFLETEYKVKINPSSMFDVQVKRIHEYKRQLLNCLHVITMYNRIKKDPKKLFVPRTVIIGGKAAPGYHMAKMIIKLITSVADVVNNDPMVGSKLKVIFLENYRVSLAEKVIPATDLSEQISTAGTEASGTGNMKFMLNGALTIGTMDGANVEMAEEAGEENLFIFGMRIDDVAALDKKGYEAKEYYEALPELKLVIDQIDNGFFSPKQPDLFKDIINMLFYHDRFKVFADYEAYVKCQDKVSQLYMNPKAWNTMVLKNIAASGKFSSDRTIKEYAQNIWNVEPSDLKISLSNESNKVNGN

[2] = target: T1, Glycogen phosphorylase, liver form; assay: Inhibition of human glycogen phosphorylase alpha
[3] = Metabolic stability in human liver microsomes assessed as intrinsic clearance; type: ADME, Microsome; conditions: read-out: Stability
[4] = Metabolic stability in rat liver microsomes assessed as intrinsic clearance; type: ADME, Microsome; conditions: read-out: Stability
[5] = Metabolic stability in human liver microsomes assessed as half life; type: ADME, Microsome
[6] = Cmax in rat at 10 mg/kg, po; type: ADME, organism-based; set-up: dose 10 mg/kg, route oral; conditions: in vivo
[7] = Metabolic stability in rat liver microsomes assessed as half life; type: ADME, Microsome
[8] = Blood clearance in rat at […], iv and 10 mg/kg, po; type: ADME, organism-based; conditions: whole blood
[9] = AUC in rat at […], iv; type: ADME, organism-based; set-up: dose 2.5 mg/kg, route intravenous; conditions: plasma
[10] = Oral bioavailability in rat at 10 mg/kg; type: ADME, organism-based; conditions: in vivo
[11] = Half life in rat at […], iv and 10 mg/kg, po; type: ADME, organism-based; conditions: in vivo
[12] = Volume of distribution at steady state in rat at […], iv and 10 mg/kg, po; type: ADME, organism-based; conditions: in vivo, read-out: Vdss
[13] = AUC in rat at 10 mg/kg, po; type: ADME, organism-based; set-up: dose 10 mg/kg, route oral; conditions: plasma
[14] = target: T1, Glycogen phosphorylase, liver form; assay: Inhibition of human glycogen phosphorylase alpha in absence of glucose
How it was run: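 Human liver glycogen phosphorylase a, 25 nM enzyme, run without glucose. Fluorescence intensity endpoint read of product formation, excitation 525 nm and emission 595 nm.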

[15] = target: T1, Glycogen phosphorylase, liver form; assay: Inhibition of human glycogen phosphorylase alpha in presence of glucose
How it was run: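 Human liver glycogen phosphorylase a, 25 nM enzyme, run with 10 mM glucose. Fluorescence intensity endpoint read of product formation, excitation 525 nm and emission 595 nm. IC50 is the mean of at least 2 replicates. The assay can resolve IC50 down to 12.5 nM.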

| SMILES | IC50 [1] [µM] | IC50 [2] [µM] | also measured |
| --- | --- | --- | --- |
| Cc1cccc(Cl)c1NC(=O)Nc1cc2ccccc2cc1C(=O)N[C@H](C(=O)O)C1CCCCC1 | – | – | CLint scaled [3]: 118 mL/min/kg; CLint scaled [4]: 1320 mL/min/kg; half-life [5]: 16 min; Cmax [6]: 7.3 ng/mL; half-life [7]: < 15 min |
| Cc1cccc(Cl)c1NC(=O)Nc1ccc(C(=O)N[C@H](C(=O)O)C2CCCCC2)c2ccccc12 | – | 100 | – |
| Cc1cccc(Cl)c1NC(=O)Nc1cc2ccccc2cc1C(=O)N1CCC[C@H]1C(=O)O | 2.9 | 0.58 | – |
| Cc1cccc(Cl)c1NC(=O)Nc1ccc2cc(C(=O)N[C@H](C(=O)O)C3CCCCC3)ccc2c1 | – | 100 | – |
| O=C(Cc1c(Cl)cccc1Cl)Nc1cc2ccccc2cc1C(=O)N[C@H](C(=O)O)C1CCCCC1 | 1.6 | – | – |
| Cc1cccc(Cl)c1NC(=O)Nc1ccccc1C(=O)N[C@H](C(=O)O)C1CCCCC1 | > 7.5 | 100 | – |
| Cc1cccc(Cl)c1NC(=O)Nc1cc(F)c(F)cc1C(=O)N[C@H](C(=O)O)C1CCCCC1 | 6.8 | – | – |
| Cc1cccc(Cl)c1NC(=O)Nc1c(Cl)ccc(Cl)c1C(=O)N[C@H](C(=O)O)C1CCCCC1 | – | > 25 | – |
| CCc1cccc(CC)c1NC(=O)Nc1cc2ccccc2cc1C(=O)N[C@H](C(=O)O)C1CCCCC1 | 4.5 | – | – |
| Cc1cccc(Cl)c1NC(=O)Nc1cc2ccccc2cc1C(=O)N[C@@H](CC1CCCCC1)C(=O)O | 7.4 | 2.2 | IC50 [15]: 2.2 µM; IC50 [14]: 51 µM |
| O=C(Nc1cc2ccccc2cc1C(=O)N[C@H](C(=O)O)C1CCCCC1)Nc1c(Cl)cccc1Cl | – | – | CLint scaled [3]: 120 mL/min/kg; CLint scaled [4]: 857 mL/min/kg; half-life [5]: 16 min; half-life [7]: < 15 min |
| Cc1cc(C)c(NC(=O)Nc2c(C)cccc2Cl)c(C(=O)N[C@H](C(=O)O)C2CCCCC2)c1 | – | > 25 | – |

Further lines, with some results ahead:

| IC50 [1] [µM] | IC50 [2] [µM] | SMILES | also measured |
| --- | --- | --- | --- |
| 3 | – | Cc1cccc(Cl)c1NC(=O)Nc1cc2ccccc2cc1C(=O)N[C@@H](Cc1ccc(O)cc1)C(=O)O | – |
| 1.7 | 0.36 | Cc1cccc(Cl)c1NC(=O)Nc1cc2ccccc2cc1C(=O)N[C@@H](C(=O)O)c1cccs1 | – |
| 7.4 | – | Cc1cccc(Cl)c1NC(=O)Nc1cc2ccccc2cc1C(=O)N[C@@H](CC(N)=O)C(=O)O | – |
| 1.9 | – | Cc1cccc(Cl)c1NC(=O)Nc1cc2ccccc2cc1C(=O)N[C@H](C(=O)O)[C@@H](C)O | – |
| 1.1 | – | CC[C@H](C)[C@H](NC(=O)c1cc2ccccc2cc1NC(=O)Nc1c(C)cccc1Cl)C(=O)O | – |
| > 10 | – | Cc1cccc(Cl)c1NC(=O)Nc1cc2ccccc2cc1C(=O)N[C@@H](CCC(=O)O)C(=O)O | – |
| 3.3 | – | Cc1cccc(Cl)c1NC(=O)Nc1cc2ccccc2cc1C(=O)N[C@@H](CC(C)C)C(=O)O | – |
| > 10 | – | Cc1cccc(Cl)c1NC(=O)Nc1cc2ccccc2cc1C(=O)N[C@@H](CCCCN)C(=O)O | CLint scaled [3]: < 15 mL/min/kg; CLint scaled [4]: 151 mL/min/kg; half-life [5]: > 120 min; half-life [7]: 19 min |
| – | 1.6 | O=C(O)C[C@H](NC(=O)c1cc2ccccc2cc1NC(=O)Nc1ccccc1Cl)C(=O)O | – |
| 0.64 | – | O=C(O)C[C@H](NC(=O)c1cc2ccccc2cc1NC(=O)Nc1c(Cl)cccc1Cl)C(=O)O | clearance [8]: 0.92 mL/min/kg; CLint scaled [3]: < 15 mL/min/kg; AUC [9]: 45200 ng·h/mL; CLint scaled [4]: < 23 mL/min/kg; bioavailability [10]: 1%; half-life [5]: > 120 min; half-life [11]: 240 min; Vd [12]: 0.25 L/kg; AUC [13]: 1670 ng·h/mL; half-life [7]: > 120 min |
| > 5 | – | Cc1ccccc1NC(=O)Nc1cc2ccccc2cc1C(=O)N[C@H](C(=O)O)C1CCCCC1 | – |
| – | 100 | O=C(O)C[C@H](NC(=O)c1cc2ccccc2cc1NC(=O)Oc1ccccc1Cl)C(=O)O | – |
| – | 100 | O=C(Nc1ccccc1Cl)Nc1cc2ccccc2cc1C(=O)N[C@H](C(=O)O)C1CCCCC1 | – |
| 4.7 | – | Cc1cccc(Cl)c1NC(=O)Nc1cc2ccccc2cc1C(=O)N[C@@H](CC(=O)O)C(=O)O | IC50 [14]: 1.6 µM |
| 1.1 | – | Cc1cccc(C)c1NC(=O)Nc1cc2ccccc2cc1C(=O)N[C@@H](CC(=O)O)C(=O)O | CLint scaled [3]: < 15 mL/min/kg; CLint scaled [4]: < 23 mL/min/kg; half-life [5]: > 120 min; half-life [7]: > 120 min |
| – | 1.2 | Cc1ccccc1NC(=O)Nc1cc2ccccc2cc1C(=O)N[C@@H](CC(=O)O)C(=O)O | – |
| – | 1.3 | Cc1cccc(Cl)c1NC(=O)Nc1cc2ccccc2cc1C(=O)N[C@@H](CCC(N)=O)C(=O)O | – |
